# From ChEMBL document CHEMBL1687890, “Design, synthesis, pharmacological evaluation, and structure-activity study of novel endomorphin analogues with multiple structural modifications” (J Med Chem, 2011)
# Columns and labels:
# [1] = target: Delta-type opioid receptor (Rattus norvegicus, UniProt P33533); assay: Displacement of [3H][Ile5,6]deltorphin2 from delta opioid receptor in rat brain membrane homogenate by liquid scintillation counting; assay type: cell membranes
# [2] = target: Mu-type opioid receptor (Rattus norvegicus) (UniProt P33535); assay: Agonist activity at opioid receptor in mu rat brain membrane by [35S]GTPgammaS binding assay relative to baseline in presence of opioid-selective antagonist naloxone; assay type: functional, cell membranes
# [3] = target: Mu-type opioid receptor (Rattus norvegicus) (UniProt P33535); assay: Agonist activity at mu opioid receptor in rat brain membrane by [35S]GTPgammaS binding assay relative to baseline; assay type: functional, cell membranes
# [4] = Half life in rat brain homogenate by RP-HPLC; assay type: ADME, tissue-based
# Procedure, shortened: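 Peptide (1 mM stock in 50 mM Tris-HCl pH 7.4, 1:10 into homogenate) incubated at 37 °C with crude rat brain homogenate (5.0 mg/mL protein). Aliquots quenched with HCl, centrifuged, supernatant run on RP-HPLC. k from linear regression of ln(A/A0) vs time over at least 5 time points; t1/2 = ln2/k, pseudo-first-order. At least three experiments.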
# Rattus norvegicus = species on record: Rattus norvegicus; assay: Selectivity ratio of Ki for delta opioid receptor in rat brain to mu opioid receptor in rat brain; assay type: tissue-based
# Mu-type opioid receptor [5] = target: T1, Mu-type opioid receptor (Rattus norvegicus, UniProt P33535); assay: Agonist activity at mu opioid receptor in rat brain membrane by [35S]GTPgammaS binding assay; assay type: functional, cell membranes
# Mu-type opioid receptor [6] = target: T1, Mu-type opioid receptor; assay: Displacement of [3H]DAMGO from mu opioid receptor in rat brain membrane homogenate by liquid scintillation counting; assay type: cell membranes
# Sequence of Delta-type opioid receptor (P33533 whole entry): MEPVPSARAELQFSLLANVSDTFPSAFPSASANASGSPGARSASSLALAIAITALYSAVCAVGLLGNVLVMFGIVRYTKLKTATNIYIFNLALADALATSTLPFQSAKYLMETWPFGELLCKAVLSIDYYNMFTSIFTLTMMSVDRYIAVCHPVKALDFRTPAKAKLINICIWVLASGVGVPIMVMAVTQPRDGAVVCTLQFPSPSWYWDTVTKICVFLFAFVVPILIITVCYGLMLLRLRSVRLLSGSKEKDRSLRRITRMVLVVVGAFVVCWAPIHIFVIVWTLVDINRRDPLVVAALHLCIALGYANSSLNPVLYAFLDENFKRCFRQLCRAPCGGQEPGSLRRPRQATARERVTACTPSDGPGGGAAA
# T1 sequence (P33535 whole entry): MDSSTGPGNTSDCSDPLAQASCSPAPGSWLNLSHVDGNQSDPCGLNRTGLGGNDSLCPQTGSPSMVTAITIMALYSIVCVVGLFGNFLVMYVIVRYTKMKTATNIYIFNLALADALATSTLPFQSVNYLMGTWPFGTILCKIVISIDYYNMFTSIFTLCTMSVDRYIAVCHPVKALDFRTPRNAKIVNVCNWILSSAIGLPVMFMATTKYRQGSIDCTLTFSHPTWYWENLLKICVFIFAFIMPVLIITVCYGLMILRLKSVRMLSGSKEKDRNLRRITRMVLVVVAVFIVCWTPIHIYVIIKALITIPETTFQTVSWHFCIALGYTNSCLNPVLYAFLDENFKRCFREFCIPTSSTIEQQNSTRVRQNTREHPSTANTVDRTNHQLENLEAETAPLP
# Sequence of Mu-type opioid receptor (Rattus norvegicus) (P33535 whole entry): as above
Structure (SMILES),Ki [1] [nM],Emax [2] [%],Emax [3] [%],half-life [4] [h],Ratio Ki (Rattus norvegicus),EC50 (Mu-type opioid receptor [5]) [nM],Ki (Mu-type opioid receptor [6]) [nM]
C[C@@H](c1ccccc1)[C@H](NC(=O)[C@H](Cc1c[nH]c2ccccc12)NC(=O)[C@H]1CCCC[C@H]1NC(=O)[C@@H](N)Cc1ccc(O)cc1)C(N)=O,1440,130,162,> 20,343,264,4.2
NC(=O)C(Cc1ccc(F)cc1)NC(=O)[C@H](Cc1ccccc1)NC(=O)[C@@H]1CCCC[C@@H]1NC(=O)[C@@H](N)Cc1ccc(O)cc1 (some centres undefined),689,–,–,–,–,–,–
Cc1cc(CC(N)C(=O)N[C@@H]2CCCC[C@@H]2C(=O)N[C@@H](Cc2c[nH]c3ccccc23)C(=O)NC(Cc2ccc(F)cc2)C(N)=O)cc(C)c1O (some centres undefined),2640,127,163,–,237,8.1,11.1
C[C@@H](c1ccccc1)[C@H](NC(=O)[C@H](Cc1ccccc1)NC(=O)[C@H]1CCCC[C@H]1NC(=O)[C@@H](N)Cc1ccc(O)cc1)C(N)=O,661,–,–,–,–,–,–
NC(=O)[C@H](Cc1ccccc1)NC(=O)[C@H](Cc1c[nH]c2ccccc12)NC(=O)[C@@H]1CCCN1C(=O)[C@@H](N)Cc1ccc(O)cc1 [ENDOMORPHIN-1],–,124,149,0.105,–,–,–
Cc1cc(CC(N)C(=O)N[C@@H]2CCCC[C@@H]2C(=O)N[C@@H](Cc2ccccc2)C(=O)NC(Cc2ccc(F)cc2)C(N)=O)cc(C)c1O (some centres undefined),96,–,–,> 20,–,–,–
Cc1cc(CC(N)C(=O)N[C@@H]2CCCC[C@@H]2C(=O)N[C@@H](Cc2c[nH]c3ccccc23)C(=O)N[C@@H](C(N)=O)[C@H](C)c2ccccc2)cc(C)c1O (some centres undefined),287,–,–,–,69,–,4.11
Cc1cc(CC(N)C(=O)N[C@@H]2CCCC[C@@H]2C(=O)N[C@@H](Cc2c[nH]c3ccccc23)C(=O)N[C@H](C(N)=O)[C@@H](C)c2ccccc2)cc(C)c1O (some centres undefined),123,145,162,–,132,22.1,0.93
C[C@@H](NC(=O)[C@@H](N)Cc1ccc(O)cc1)C(=O)NCC(=O)N(C)[C@@H](Cc1ccccc1)C(=O)NCCO,–,119,178,–,–,–,–
C[C@H](c1ccccc1)[C@@H](NC(=O)[C@H](Cc1ccccc1)NC(=O)[C@H]1CCCC[C@H]1NC(=O)[C@@H](N)Cc1ccc(O)cc1)C(N)=O,1270,–,–,–,–,–,–
NC(=O)C(Cc1ccc(F)cc1)NC(=O)[C@H](Cc1c[nH]c2ccccc12)NC(=O)[C@@H]1CCCC[C@@H]1NC(=O)[C@@H](N)Cc1ccc(O)cc1 (some centres undefined),7820,–,–,–,54,–,143
C[C@H](c1ccccc1)[C@@H](NC(=O)[C@H](Cc1c[nH]c2ccccc12)NC(=O)[C@H]1CCCC[C@H]1NC(=O)[C@@H](N)Cc1ccc(O)cc1)C(N)=O,3360,–,–,–,97,–,34.6
NC(=O)C(Cc1ccc(F)cc1)NC(=O)[C@H](Cc1ccccc1)NC(=O)[C@H]1CCCC[C@H]1NC(=O)[C@@H](N)Cc1ccc(O)cc1 (some centres undefined),366,–,–,–,–,–,–
Cc1cc(CC(N)C(=O)N[C@@H]2CCCC[C@@H]2C(=O)N[C@@H](Cc2ccccc2)C(=O)N[C@@H](C(N)=O)[C@H](C)c2ccccc2)cc(C)c1O (some centres undefined),198,–,–,–,20,–,9.7
NC(=O)C(Cc1ccc(F)cc1)NC(=O)[C@H](Cc1c[nH]c2ccccc12)NC(=O)[C@H]1CCCC[C@H]1NC(=O)[C@@H](N)Cc1ccc(O)cc1 (some centres undefined),571,125,174,> 20,178,380,3.2
NC(=O)[C@H](Cc1ccccc1)NC(=O)[C@H](Cc1ccccc1)NC(=O)[C@@H]1CCCN1C(=O)[C@@H](N)Cc1ccc(O)cc1 [ENDOMORPHIN 2],–,123,163,0.095,–,–,–
Cc1cc(CC(N)C(=O)N[C@@H]2CCCC[C@@H]2C(=O)N[C@@H](Cc2ccccc2)C(=O)N[C@H](C(N)=O)[C@@H](C)c2ccccc2)cc(C)c1O (some centres undefined),142,146,159,> 20,302,17,0.47
